The nature of series [1]: Biliary excretion in wild-type FVB mouse treated with genistein measured after 2.5 hrs post intestinal perfusion by UPLC-MS/MS analysis. Type of series: ADME, Bile. The settings on record: in vivo, other. The procedure, abridged:
(§1)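 Gallbladder bile taken after 2.5 h of simultaneous small intestine/colon perfusion with 10 μM genistein (HBSS pH 7.4, 0.191 ml/min) in FVB or Bcrp1(−/−) mice (n = 4). Bile diluted 20-fold in HBSS, daidzein internal standard in acetonitrile added, dried and reconstituted. Genistein and conjugates quantified by UPLC-MS/MS.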

A short description of series [2]: Biliary excretion in BCRP-/- mouse treated with genistein measured after 2.5 hrs post intestinal perfusion by UPLC-MS/MS analysis. The format is ADME, Bile. The settings on record: in vivo, other. The procedure, abridged: as §1
A further series concerns Blood. As to the kind of experiment: Stability in Wistar rat blood at 3 uM up to 4 hrs by UPLC-MS/MS analysis. Type of series: ADME, tissue-based. Summed up:
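Genistein glucuronide mixture (G-7-G plus G-4′-G, 3 μM) with 3.8 μM genistein incubated in fresh rat whole blood, 37°C shaking water bath. Sampled at 0, 60, 120 and 240 min. Reaction stopped with acetonitrile containing daidzein internal standard. Genistein and conjugates quantified by UPLC-MS/MS using multiple reaction monitoring. n = 3.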

Series [3] is described as follows: Stability in potassium phosphate buffer at pH 7.4 up to 4 hrs. Conditions: pH 7.4, 4 h. The format is physicochemical. The procedure, abridged:
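Negative control run under the blood-incubation conditions but in 50 mM potassium phosphate buffer, pH 7.4, instead of blood. Genistein glucuronides (G-7-G plus G-4′-G, with aglycone) or sulfates (G-7-S plus G-4′-S, with aglycone) held at 37°C in a shaking water bath up to 4 h. Sampled at 0, 60, 120 and 240 min and read by UPLC-MS/MS.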

The record followed here is ChEMBL document CHEMBL3526009, “Breast cancer resistance protein (ABCG2) determines distribution of genistein phase II metabolites: reevaluation of the roles of ABCG2 in the disposition of genistein” (Drug Metab Dispos, 2012).

SMILES strings stand for the structures.

Turning to `O=C(O)[C@H]1O[C@@H](Oc2ccc(-c3coc4cc(O)cc(O)c4c3=O)cc2)[C@H](O)[C@@H](O)[C@@H]1O`, the Drug excretion result in series [1] and in series [2] was “metabolite_detected” each time. Moreover, the Stability result (with Blood; in series [3]) was “Stable” in each case.
